In ChEMBL document CHEMBL1833867, “Conformationally constrained analogs of BAY 59-3074 as novel cannabinoid receptor ligands” (Bioorg Med Chem Lett, 2011):

Assays:
[1] = Selectivity ratio of Ki for rat cannabinoid CB1 receptor to Ki for human cannabinoid CB2 receptor
[2] = Binding affinity to CB receptor in rat brain membranes; assay type: cell membranes
How it was run: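 Radioligand competition binding at rat CB1, displacing [3H]CP55,940.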

[3] = molecular target: Cannabinoid receptor 2 (Homo sapiens, UniProt P34972); test: Displacement of [3H]CP55940 from human cannabinoid CB2 receptor
Chain of Cannabinoid receptor 2 (Homo sapiens, UniProt P34972) (P34972 whole entry): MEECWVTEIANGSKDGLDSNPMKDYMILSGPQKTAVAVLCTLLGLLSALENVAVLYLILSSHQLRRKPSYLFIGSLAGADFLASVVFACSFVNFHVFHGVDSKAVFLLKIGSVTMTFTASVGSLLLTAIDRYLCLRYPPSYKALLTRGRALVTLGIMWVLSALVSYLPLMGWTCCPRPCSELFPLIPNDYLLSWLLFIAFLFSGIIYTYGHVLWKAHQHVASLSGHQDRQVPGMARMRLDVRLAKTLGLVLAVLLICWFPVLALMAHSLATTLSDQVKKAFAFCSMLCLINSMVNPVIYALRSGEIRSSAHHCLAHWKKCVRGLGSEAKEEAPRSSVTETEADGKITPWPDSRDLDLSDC

[4] = molecular target: Cannabinoid receptor 1 (Rattus norvegicus, UniProt P20272); test: Displacement of [3H]CP55940 from rat cannabinoid CB1 receptor
Chain of Cannabinoid receptor 1 (P20272 whole entry): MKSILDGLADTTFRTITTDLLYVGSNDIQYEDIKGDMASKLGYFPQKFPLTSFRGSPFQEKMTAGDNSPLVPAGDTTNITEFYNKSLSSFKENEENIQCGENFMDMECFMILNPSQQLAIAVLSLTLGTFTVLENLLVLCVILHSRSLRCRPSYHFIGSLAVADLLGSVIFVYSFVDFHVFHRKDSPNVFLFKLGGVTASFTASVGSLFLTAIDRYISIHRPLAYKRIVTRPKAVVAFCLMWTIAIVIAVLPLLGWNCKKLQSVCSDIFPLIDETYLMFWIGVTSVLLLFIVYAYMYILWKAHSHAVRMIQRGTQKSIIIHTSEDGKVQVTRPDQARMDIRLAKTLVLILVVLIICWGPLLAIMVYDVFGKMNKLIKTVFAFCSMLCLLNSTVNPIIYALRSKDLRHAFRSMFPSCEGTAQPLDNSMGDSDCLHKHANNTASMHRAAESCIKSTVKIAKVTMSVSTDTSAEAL

[5] = molecular target: Cannabinoid receptor 2 (Mus musculus, UniProt P47936); test: Displacement of [3H]CP55940 from mouse cannabinoid CB2 receptor
Chain of Cannabinoid receptor 2 (Mus musculus, UniProt P47936) (P47936 whole entry): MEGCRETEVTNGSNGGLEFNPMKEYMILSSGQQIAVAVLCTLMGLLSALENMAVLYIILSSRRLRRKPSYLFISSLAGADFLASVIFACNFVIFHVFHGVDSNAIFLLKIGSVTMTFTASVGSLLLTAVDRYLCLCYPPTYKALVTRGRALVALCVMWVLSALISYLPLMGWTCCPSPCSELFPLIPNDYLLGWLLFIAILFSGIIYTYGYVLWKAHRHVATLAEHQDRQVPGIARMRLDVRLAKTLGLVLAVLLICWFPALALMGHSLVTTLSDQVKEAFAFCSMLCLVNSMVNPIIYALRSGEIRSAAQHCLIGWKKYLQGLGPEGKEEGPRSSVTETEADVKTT

SMILES	Ratio Ki [1]	Ki [2]	Ki [3]	Ki [4]	Ki [5]
N#Cc1c(Oc2cccc(OS(=O)(=O)CCCC(F)(F)F)c2)cccc1C(F)(F)F	1.21	–	–	–	–
O=S(=O)(CCCC(F)(F)F)Oc1cccc(Oc2cccc3c2C[C@H](CO)C3)c1	–	0.46 nM	–	–	–
N#Cc1c(C(F)(F)F)ccc2c1oc1cc(OS(=O)(=O)CCCC(F)(F)F)ccc12	3.35	–	317 nM	1060 nM	339 nM
N#Cc1c(C(F)(F)F)ccc2c1oc1c(OS(=O)(=O)CCCC(F)(F)F)cccc12	9	–	253 nM	2280 nM	410 nM
N#Cc1c(C(F)(F)F)ccc2c1oc1cccc(OS(=O)(=O)CCCC(F)(F)F)c12	1.05	–	1810 nM	1900 nM	676 nM
N#Cc1c(C(F)(F)F)ccc2c1Oc1c(cccc1OS(=O)(=O)CCCC(F)(F)F)C2	12.4	–	1160 nM	14400 nM	1130 nM
N#Cc1c(C(F)(F)F)ccc2c1oc1ccc(OS(=O)(=O)CCCC(F)(F)F)cc12	0.76	–	3290 nM	2530 nM	1710 nM
